One may read the viability as a read-out of living cells in per cent, often relative to untreated cells. Broadly, the inhibition is the drop in the measured response relative to a control, in per cent.

The record followed here is PubChem BioAssay.

Experiment [1] is described as follows: Her2 expression decrease, cell viability multiplex – SKBR3 breast tumor cells, AlphaScreen, ATP viability, primary screen (AID 461;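 active means Her2 level under about 52% in both replicate screens, with viability over 70% of control, limit read from the data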;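 on Her2 level: lower value means less Her2 protein in the cells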;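 on viability: percent of carrier control wells set as 100% viability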). The note with it: SKBR3 Her2 protein level, 18-24 h, measured here: SKBR3 viability, ATP luminescence, at 10 µM. (In Alpha technology, singlet oxygen from a donor bead excites a nearby acceptor bead.)
In experiment [2] the target is Receptor tyrosine-protein kinase erbB-2 (Homo sapiens) (UniProt P04626). The experiment is described as above. The note with it: 18-24 h, at 10 µM, stronger effect = lower value.
Experiment [3] can be described thus: reduced viability of SK-BR-3 breast cancer cells – cell-based, 24 h, human, pilot screen (AID 572;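 active means viability at or below 10% of carrier control in both of two separate runs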;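 further: compound exposure lasted between 18 and 24 h rather than exactly 24 h; 100% = carrier-treated control wells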). Particulars: SK-BR-3 viability, CellTiter-Glo luminescence, at 10 µM, stronger effect = lower value. In general terms: In ATP-based viability assays light output follows the ATP content of the culture.
Experiment [4] can be described thus: HUVEC growth inhibition – cell-based, human, primary screen (AID 575;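 active means viability at or below 30% in both replicate assays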;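 further: 100% = median of untreated cell wells with 0.1% DMSO on each plate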). The note with it: HUVEC proliferation, CellTiter-Glo luminescence, 72 h; at 10 µM; stronger effect = lower value. The essentials:
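Test system: HUVEC primary cells. Quantity: 1250 endothelial cells in each well. Dosing: single-point 10 µM, DMSO 0.1% final. Incubation: 72 h treatment at 37 °C. Measured by: CTG luminescence. Control set: DMSO cell controls and MePR drug controls. Plate: collagen-coated 384-well format.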

Experiment [5] can be described thus: H69AR cell proliferation blockers – human, duplicate replicates, primary screen (AID 580).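 Further: 100% = mean luminescence of untreated wells and 0% = no signal.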 The note with it: H69AR lung tumor cells viability, ATP luminescence, 72 h; at 10 µM; stronger effect = lower value.
The nature of experiment [6]: MRP1 drug-resistance reversers in H69AR cells – cell-based, doxorubicin co-treatment, pilot screen (AID 601;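 active means viability loss from added drug above about 55%, and viability with drug at most 40%, in both replicates, limit read from the data, passing the limit was not always enough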). The note with it: CellTiter-Glo, 72 h, at 10 µM; for differential viability (reversal): stronger effect = higher value.
A short description of experiment [7]: yeast transport mutant growth inhibition pilot in 384-well plates, post-Golgi transport modulator project (AID 636; in the data active means inhibition above about 31%). The note with it: absorbance 615 nm, about 18 h, stronger effect = higher value.
Experiment [8] in a line: growth suppression of yeast trafficking mutant, preliminary HTS, modulators of trafficking downstream of Golgi apparatus project, 1536-format plate, OD 615 nm (AID 637; in the data active means inhibition above about 30%). The note with it: yeast transport mutant growth, absorbance 615 nm, 18 h; stronger effect = higher value.
[9] abbreviates: H69AR cells + 2 uM doxorubicin, measured here: viability with 2 uM doxorubicin, stronger effect = lower value.
Where [10] appears, read: H69AR cells, compound alone cytotoxicity.

The source made the active and inactive calls.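 How the source made its calls, unless noted: active means viability at or under a set limit in both replicates, limit being median viability minus 3 SD (cut at about 48% in these data, passing the limit was not always enough); inconclusive means at or under the limit in just one replicate; inactive means at or above the limit in both replicates.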

Sequence of Receptor tyrosine-protein kinase erbB-2 (Homo sapiens) (P04626 whole entry, looked up): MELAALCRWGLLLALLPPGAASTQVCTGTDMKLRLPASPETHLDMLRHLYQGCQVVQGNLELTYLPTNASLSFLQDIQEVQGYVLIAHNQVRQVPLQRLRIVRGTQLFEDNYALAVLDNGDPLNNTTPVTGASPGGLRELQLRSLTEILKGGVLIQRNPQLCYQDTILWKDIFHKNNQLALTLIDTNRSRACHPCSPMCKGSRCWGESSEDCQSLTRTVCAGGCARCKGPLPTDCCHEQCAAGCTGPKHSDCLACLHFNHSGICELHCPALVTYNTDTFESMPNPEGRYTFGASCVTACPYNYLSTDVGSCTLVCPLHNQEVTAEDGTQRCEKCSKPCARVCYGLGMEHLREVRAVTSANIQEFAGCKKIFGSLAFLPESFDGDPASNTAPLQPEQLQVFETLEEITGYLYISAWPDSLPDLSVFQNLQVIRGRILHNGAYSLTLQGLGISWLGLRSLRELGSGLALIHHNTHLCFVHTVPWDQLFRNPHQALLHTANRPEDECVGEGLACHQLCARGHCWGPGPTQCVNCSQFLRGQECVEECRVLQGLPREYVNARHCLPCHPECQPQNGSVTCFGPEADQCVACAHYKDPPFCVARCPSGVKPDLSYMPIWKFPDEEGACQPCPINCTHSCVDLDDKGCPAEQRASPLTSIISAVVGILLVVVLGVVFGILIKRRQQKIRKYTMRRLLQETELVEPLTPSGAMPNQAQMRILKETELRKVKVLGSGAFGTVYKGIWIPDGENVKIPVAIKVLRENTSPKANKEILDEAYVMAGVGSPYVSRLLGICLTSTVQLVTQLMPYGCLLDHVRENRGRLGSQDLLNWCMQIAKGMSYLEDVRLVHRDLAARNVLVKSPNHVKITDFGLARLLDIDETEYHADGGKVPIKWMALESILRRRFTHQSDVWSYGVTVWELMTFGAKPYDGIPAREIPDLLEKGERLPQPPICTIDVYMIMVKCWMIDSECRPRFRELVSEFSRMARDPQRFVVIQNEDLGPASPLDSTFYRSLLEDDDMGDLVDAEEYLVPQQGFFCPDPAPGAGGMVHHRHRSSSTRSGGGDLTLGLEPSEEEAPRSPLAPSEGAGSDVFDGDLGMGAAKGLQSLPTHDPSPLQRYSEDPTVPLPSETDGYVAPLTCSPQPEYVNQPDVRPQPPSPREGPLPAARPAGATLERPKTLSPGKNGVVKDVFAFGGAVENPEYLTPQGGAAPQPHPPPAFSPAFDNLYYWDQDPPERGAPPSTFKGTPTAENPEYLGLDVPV

Take `O=C(CN1CCCN(S(=O)(=O)c2ccc(Br)cc2)CC1)Nc1ccc2cn[nH]c2c1`: the viability is 106% in experiment [1]; 106% (inactive) in experiment [3]; 73.1% (inactive) in experiment [4]; 7.15% (active) in experiment [5]; 20.5% in experiment [6] (setting [9]); 7.15% in experiment [6] (setting [10]). Besides, the Her2 level in experiment [2] is 109% (inactive). The differential viability (reversal) in experiment [6] (H69AR cells + 2 uM doxorubicin) was -13.3% (inactive). The inhibition in experiment [7] is -2.37% (inactive); in experiment [8], 2.79% (inactive).

Regarding `CCn1c(=S)sc2nc(C)sc21`, the viability in experiment [1] was 94%; in experiment [3], 94% (inactive); in experiment [4], 96.6% (inactive); in experiment [5], 93.7% (inactive); in experiment [6] (setting [9]) it was 90.1%; in experiment [6] (setting [10]), 93.7%. For the same compound, the Her2 level in experiment [2] is 100% (inactive). Besides, the differential viability (reversal) in experiment [6] (H69AR cells + 2 uM doxorubicin) was 3.59% (inactive). The inhibition in experiment [7] was -4.27% (inactive); in experiment [8], 1.94% (inactive).

In the case of `O=C(O)C1CC=CCC1C(=O)Nc1cc(Cl)ccc1Cl` (stereo not given), the viability in experiment [1] was 86%; in experiment [3], 86% (inactive); in experiment [4], 81.2% (inactive); in experiment [5], 93.5% (inactive); in experiment [6] (setting [9]), 84.7%; in experiment [6] (setting [10]) it was 93.5%. Moreover, the Her2 level in experiment [2] is 100% (inactive). In addition, in experiment [6] (H69AR cells + 2 uM doxorubicin), the differential viability (reversal) was 8.81% (inactive). The inhibition is 0% (inactive) in experiment [7] and -0.82% (inactive) in experiment [8].

In the case of `CN(c1ccccc1)S(=O)(=O)c1ccc(C(=O)OCC(=O)NCc2ccco2)cc1`, the viability in experiment [1] was 95.5%; in experiment [3] it was 95.5% (inactive); in experiment [4], 88.5% (inactive); in experiment [5], 74.4% (inactive); in experiment [6] (setting [9]), 84.8%; in experiment [6] (setting [10]), 74.4%. Further, the Her2 level in experiment [2] was 112% (inactive). Moreover, the differential viability (reversal) in experiment [6] (H69AR cells + 2 uM doxorubicin) was -10.4% (inactive). Besides, the inhibition is 2.03% (inactive) in experiment [7] and 16.4% (inactive) in experiment [8].

For `COc1ccc(N(CC(=O)NC2CCCC2)C(=O)Cn2nnc(-c3ccc(C)cc3)n2)cc1`, the viability in experiment [1] is 79%; in experiment [3], 79% (inactive); in experiment [4], 95.5% (inactive); in experiment [5] it was 89.1% (inactive); in experiment [6] (setting [9]), 93.1%; in experiment [6] (setting [10]) it was 89.1%. Besides, the Her2 level in experiment [2] is 99.5% (inactive). For the same compound, the differential viability (reversal) in experiment [6] (H69AR cells + 2 uM doxorubicin) is -4.01% (inactive). In addition, the results for the inhibition in experiment [7] and in experiment [8] were 2.76% (inactive) and -7.58% (inactive), respectively.

As to `N#Cc1nc(-c2ccco2)oc1N1CCN(c2cccc(Cl)c2)CC1`, the viability in experiment [1] is 87%; in experiment [3], 87% (inactive); in experiment [4], 90.1% (inactive); in experiment [5], 90% (inactive); in experiment [6] (setting [9]), 95.2%; in experiment [6] (setting [10]), 90%. The Her2 level in experiment [2] was 85.5% (inactive). For the same compound, the differential viability (reversal) in experiment [6] (H69AR cells + 2 uM doxorubicin) was -5.21% (inactive). In addition, the figures for the inhibition in experiment [7] and in experiment [8] were -4.13% (inactive) and 4.29% (inactive), respectively.

Turning to `O=C(c1ccc(Cl)c(F)c1F)N1CCCC1`, the viability in experiment [1] is 88.5%; in experiment [3], 88.5% (inactive); in experiment [4], 98.4% (inactive); in experiment [5], 102% (inactive); in experiment [6] (setting [9]), 90.7%; in experiment [6] (setting [10]), 102%. Further, the Her2 level in experiment [2] is 106% (inactive). The differential viability (reversal) in experiment [6] (H69AR cells + 2 uM doxorubicin) is 11.3% (inactive). Further, the inhibition in experiment [7] is -1.67% (inactive); in experiment [8], -10.2% (inactive).

As for `O=c1c2ccccc2nnn1CSc1nc2cc(Cl)ccc2c(=O)n1Cc1ccco1`, the viability in experiment [1] is 102%; in experiment [3], 102% (inactive); in experiment [4], 81.5% (inactive); in experiment [5] it was 86.4% (inactive); in experiment [6] (setting [9]), 81.7%; in experiment [6] (setting [10]), 86.4%. Moreover, the Her2 level in experiment [2] is 104% (inactive). Also, the differential viability (reversal) in experiment [6] (H69AR cells + 2 uM doxorubicin) was 4.62% (inactive). The inhibition in experiment [7] was -0.53% (inactive); in experiment [8] it was -4.03% (inactive).

For `O=C1NC(c2ccco2)Nc2ccccc21` (stereo not given), the viability in experiment [1] was 82.5%; in experiment [3], 82.5% (inactive); in experiment [4] it was 107% (inactive); in experiment [5], 97.8% (inactive); in experiment [6] (setting [9]), 90.8%; in experiment [6] (setting [10]), 97.8%. In addition, the Her2 level in experiment [2] is 85.5% (inactive). The differential viability (reversal) in experiment [6] (H69AR cells + 2 uM doxorubicin) is 7.01% (inactive). The inhibition in experiment [7] was 0.55% (inactive); in experiment [8], -6.98% (inactive).

Regarding `CCOC(=O)CSc1nc(C)c(C(=O)OCC)s1`, the viability was 89% in experiment [1]; 89% (inactive) in experiment [3]; 105% (inactive) in experiment [4]; 101% (inactive) in experiment [5]; 97.8% in experiment [6] (setting [9]); 101% in experiment [6] (setting [10]). For the same compound, the Her2 level in experiment [2] is 93.5% (inactive). Moreover, the differential viability (reversal) in experiment [6] (H69AR cells + 2 uM doxorubicin) was 3.4% (inactive). Further, the inhibition is 0.92% (inactive) in experiment [7] and -4.68% (inactive) in experiment [8].

As to `Cc1cc(Cl)c(S(=O)(=O)NC2CCCCC2)cc1OCC(=O)Nc1nncs1`, the viability in experiment [1] is 107%; in experiment [3] it was 107% (inactive); in experiment [4], 86.5% (inactive); in experiment [5], 90.1% (inactive); in experiment [6] (setting [9]), 93.6%; in experiment [6] (setting [10]), 90.1%. In addition, the Her2 level in experiment [2] was 88% (inactive). Further, the differential viability (reversal) in experiment [6] (H69AR cells + 2 uM doxorubicin) is -3.42% (inactive). For the same compound, the figures for the inhibition in experiment [7] and in experiment [8] were -4.74% (inactive) and -3.17% (inactive), respectively.

Regarding `Cc1ccccc1NC(=O)C1CC(=O)N(c2ccccc2F)C1` (stereo not given), the viability in experiment [1] was 91.5%; in experiment [3], 91.5% (inactive); in experiment [4], 102% (inactive); in experiment [5], 100% (inactive); in experiment [6] (setting [9]), 82.1%; in experiment [6] (setting [10]) it was 100%. Besides, the Her2 level in experiment [2] is 81% (inactive). The differential viability (reversal) in experiment [6] (H69AR cells + 2 uM doxorubicin) was 18.3% (inactive). The values for the inhibition in experiment [7] and in experiment [8] were -8.65% (inactive) and 6.89% (inactive), respectively.

Regarding `Cn1c(-c2cc(Br)ccc2O)n[nH]c1=S`, the viability in experiment [1] is 89.5%; in experiment [3], 89.5% (inactive); in experiment [4], 87% (inactive); in experiment [5], 92.9% (inactive); in experiment [6] (setting [9]), 89.7%; in experiment [6] (setting [10]) it was 92.9%. Moreover, the Her2 level in experiment [2] is 110% (inactive). The differential viability (reversal) in experiment [6] (H69AR cells + 2 uM doxorubicin) was 3.24% (inactive). In addition, the inhibition was 4.03% (inactive) in experiment [7] and -9.84% (inactive) in experiment [8].

On to `COc1cccc(-c2cc(C(=O)Nc3cc(OC)c(OC)c(OC)c3)no2)c1`, for which the viability was 106% in experiment [1]; 106% (inactive) in experiment [3]; 57.5% (inactive) in experiment [4]; 16.6% (active) in experiment [5]; 88.6% in experiment [6] (setting [9]); 16.6% in experiment [6] (setting [10]). For the same compound, the Her2 level in experiment [2] is 99.5% (inactive). Moreover, in experiment [6] (H69AR cells + 2 uM doxorubicin), the differential viability (reversal) is -72% (inactive). The inhibition was -4.59% (inactive) in experiment [7] and -3.11% (inactive) in experiment [8].

Regarding `CC(=O)N(C)C1(c2nnnn2CCOC(=O)Nc2ccc(Cl)cc2)CCCCC1`, the viability in experiment [1] was 114%; in experiment [3], 114% (inactive); in experiment [4] it was 98.1% (inactive); in experiment [5] it was 104% (inactive); in experiment [6] (setting [9]), 91%; in experiment [6] (setting [10]) it was 104%. In experiment [2], the Her2 level was 114% (inactive). Besides, in experiment [6] (H69AR cells + 2 uM doxorubicin), the differential viability (reversal) was 12.5% (inactive). For the same compound, the inhibition in experiment [7] was -1.45% (inactive); in experiment [8], -8.33% (inactive).
